From ChEMBL document CHEMBL1125082, “Synthesis and antimalarial activity of (+)-deoxoartemisinin” (J Med Chem, 1990)
Converted amounts (≈) assume the structure as drawn.

Legend:
Plasmodium berghei [1] = experiment: Antimalarial activity against Plasmodium berghei infected mice (Mus musculus) at 160 mg/kg dose; active in 2 of 5; assay type: functional
Method in brief: (§1)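 Mice infected intraperitoneally on day 0 with 5.98×10^5 P. berghei-parasitized cells. A single subcutaneous dose in peanut oil was given on day 3, at 640, 320, 160, 80, 40 or 20 mg/kg. Blood films were taken on day 6, then every 7 days to day 60. Mice surviving 60 days counted as cured. Activity meant survival over twice that of infected untreated controls.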

Plasmodium falciparum [2] = experiment: In vitro antimalarial activity against mefloquine-resistant Plasmodium falciparum D6 (Sierra Leone); assay type: functional, organism-based
Method in brief: (§2)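 Semiautomated microdilution over a 64-fold dilution range, with DMSO stock diluted in medium with 10% plasma. Parasites at 0.5% parasitemia and 1.5% hematocrit, 37°C under 5% O2/5% CO2/90% N2 for 24 h. Tritiated hypoxanthine added for a further 18–20 h and incorporation read by scintillation. IC50 from nonlinear regression of concentration–response curves.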

Plasmodium falciparum [3] = experiment: In vitro antimalarial activity against chloroquine-resistant Plasmodium falciparum W2 (Indochina); assay type: functional, organism-based; method in brief: as §2
Plasmodium berghei [4] = experiment: Antimalarial activity against Plasmodium berghei infected mice (Mus musculus) at 20 mg/kg dose; n=5; assay type: functional; method in brief: as §1
Plasmodium berghei [5] = experiment: Antimalarial activity against Plasmodium berghei infected mice (Mus musculus) at 320 mg/kg dose; active in 2 of 5; assay type: functional; method in brief: as §1
Plasmodium berghei [6] = experiment: Antimalarial activity against Plasmodium berghei infected mice (Mus musculus) at 40 mg/kg dose; n=5; assay type: functional; method in brief: as §1
Plasmodium berghei [7] = experiment: Antimalarial activity against Plasmodium berghei infected mice (Mus musculus) at 80 mg/kg dose;n=5; assay type: functional; method in brief: as §1
Plasmodium berghei [8] = experiment: Antimalarial activity against Plasmodium berghei infected mice (Mus musculus) at 640 mg/kg dose; n=5; assay type: functional; method in brief: as §1
Plasmodium berghei [9] = experiment: Antimalarial activity against Plasmodium berghei infected mice (Mus musculus) at 160 mg/kg dose; n=5; assay type: functional; method in brief: as §1
Plasmodium berghei [10] = experiment: Antimalarial activity against Plasmodium berghei infected mice (Mus musculus) at 320 mg/kg dose; n=5; assay type: functional; method in brief: as §1

| SMILES | No. of mice cured (Plasmodium berghei [1]) | IC50 (Plasmodium falciparum [2]) [ng/mL] | IC50 (Plasmodium falciparum [3]) [ng/mL] | No. of mice cured (Plasmodium berghei [4]) | No. of mice cured (Plasmodium berghei [5]) | No. of mice cured (Plasmodium berghei [6]) | No. of mice cured (Plasmodium berghei [7]) | No. of mice cured (Plasmodium berghei [8]) | No. of mice cured (Plasmodium berghei [9]) | No. of mice cured (Plasmodium berghei [10]) |
| --- | --- | --- | --- | --- | --- | --- | --- | --- | --- | --- |
| C[C@@H]1CC[C@H]2[C@@H](C)CO[C@@H]3OC4(C)CC[C@@H]1[C@]32OO4 (single isomer, unassigned) [DEOXOARTEMISININ] | 0 | 0.58 (≈ 2.16 nM) | 0.15 (≈ 0.559 nM) | 0 | 2 | 0 | 0 | 5 |  |  |
| C[C@@H]1CC[C@H]2[C@@H](C)C(O)O[C@@H]3OC4(C)CC[C@@H]1[C@]32OO4 (single isomer, unassigned) |  | 0.11 (≈ 0.387 nM) | 0.04 (≈ 0.141 nM) |  |  |  |  |  |  |  |
| CCO[C@H]1O[C@@H]2O[C@@]3(C)CC[C@H]4[C@H](C)CC[C@@H]([C@H]1C)[C@@]24OO3 [ARTEMOTIL] |  | 0.87 (≈ 2.78 nM) | 0.16 (≈ 0.512 nM) |  |  |  |  |  |  |  |
| C[C@@H]1CC[C@H]2[C@@H](C)C(=O)O[C@@H]3O[C@@]4(C)CC[C@@H]1[C@]32OO4 [ARTEMISININ] |  | 2.33 (≈ 8.25 nM) | 1.21 (≈ 4.29 nM) | 0 |  | 0 | 0 | 5 | 0 | 0 |
| C[C@@H]1CC[C@H]2[C@@H](C)CO[C@@H]3OC4(C)CC[C@@H]1[C@]32O4 (single isomer, unassigned) |  | 250 (≈ 991 nM) | 250 (≈ 991 nM) |  |  |  |  |  |  |  |
